This passage reports Antagonism, pKB and Protection results from ChEMBL document CHEMBL1125170, “A novel series of selective leukotriene antagonists: exploration and optimization of the acidic region in 1,6-disubstituted indoles and indazoles” (1990).

Activity calls are given as the source filed them. No cut-off for these calls is given here.

For assay [1], the species on record is Cavia porcellus. Description: In vitro antagonism of 8 nM of peptidoleukotriene (LTE4) induced contraction of guinea pig tracheal spirals at 0.1 X E-7M concentration. Format: functional, Trachea. A digest of the protocol: (§1)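 Guinea pig tracheal spirals held at 37 °C in modified Krebs' (mM: NaCl 119, KCl 4.6, CaCl2 1.8, MgCl2 0.5, NaHCO3 24.9, NaH2PO4 1.0, glucose 11.1) plus indomethacin 5 μM, resting tension 2 g, isometric recording. After reproducible 8 nM LTE4 responses, compound added for 10 min, then rechallenged. % inhibition is adjusted for the paired vehicle tissue. At least four spirals, paired t test.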

The species entered for assay [2] is Cavia porcellus. Description: Dissociation constant KB = [antagonist]/(dose ratio -1). KB determined in guinea pig tracheal spirals with LTE4 as agonist. Format: functional, Trachea. In a few lines:
(§2)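 Isolated guinea pig tracheal strips in Krebs' buffer with indomethacin (5 μM), 37 °C, 95% O2/5% CO2, resting tension 2 g. Carbachol (30 μM) sets the maximum. Antagonist incubated 30 min, then cumulative LTE4 concentration–response curves in log increments, one curve per tissue. EC50 by linear regression, paired vehicle controls. KB = [antagonist]/(DR − 1) (Furchgott).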

Assay [3] is filed under the species Cavia porcellus. Description: In vitro antagonism of 8 nM of peptidoleukotriene (LTE4) induced contraction of guinea pig tracheal spirals at 0.033 X E-7M concentration. Format: functional, Trachea. A digest of the protocol:
as §1

For assay [4], the species on record is Cavia porcellus. Description: In vitro antagonism of 8 nM of peptidoleukotriene (LTE4) induced contraction of guinea pig tracheal spirals at 0.001 X E-7M concentration. Format: functional, Trachea. In a few lines:
as §1

Assay [5] is filed under the species Cavia porcellus. Description: In vitro antagonism of 8 nM of peptidoleukotriene (LTE4) induced contraction of guinea pig tracheal spirals at 0.01 X E-7M concentration. Format: functional, Trachea. A digest of the protocol:
as §1

Assay [6] deals with Cavia porcellus. Description: In vivo percent protection against aerosolized LTD4 induced dyspnea in guinea pig at 1 umol/kg po (180 minutes post oral dosing); 40/6. Format: functional.
The species named for assay [7] is Cavia porcellus. Kind of assay: In vitro antagonism of 8 nM of peptidoleukotriene (LTE4) induced contraction of guinea pig tracheal spirals at 100 X E-7M concentration; Not active. Format: functional. The following applies: Trachea. A digest of the protocol: as §1
Assay [8] deals with T1, Cysteinyl leukotriene receptor 1 (Cavia porcellus) (UniProt Q2NNR5).
T1 sequence (whole entry): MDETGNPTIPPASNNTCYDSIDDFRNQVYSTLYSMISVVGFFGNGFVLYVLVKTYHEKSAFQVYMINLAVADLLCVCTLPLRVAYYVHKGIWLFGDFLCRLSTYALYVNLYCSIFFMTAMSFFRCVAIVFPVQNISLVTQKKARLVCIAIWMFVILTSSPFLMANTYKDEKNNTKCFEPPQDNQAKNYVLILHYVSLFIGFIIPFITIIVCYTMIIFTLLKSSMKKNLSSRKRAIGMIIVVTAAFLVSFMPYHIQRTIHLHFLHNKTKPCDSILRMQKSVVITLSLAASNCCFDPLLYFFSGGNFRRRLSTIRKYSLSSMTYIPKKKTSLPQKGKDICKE
Description: Dissociation constant KB = [antagonist]/(dose ratio -1).KB determined in guinea pig tracheal spirals with LTE4 as agonist. Format: functional, tissue-based. The settings on record: Trachea. In a few lines: as §2

The species named for assay [9] is Cavia porcellus. Description: In vitro antagonism of 8 nM of peptidoleukotriene (LTE4) induced contraction of guinea pig tracheal spirals at 3.3 X E-7M concentration. Format: functional, Trachea. A digest of the protocol: as §1
Assay [10] concerns Cavia porcellus. Description: In vivo percent protection against aerosolized LTD4 induced dyspnea in guinea pig at 126 umol/kg po (60 minutes post oral dosing); 33/5. Format: functional.
Assay [11] concerns Cavia porcellus. Description: In vivo percent protection against aerosolized LTD4 induced dyspnea in guinea pig at 30 umol/kg po (180 minutes post oral dosing); 67/11. Format: functional.
Assay [12] concerns Cavia porcellus. Kind of assay: In vivo percent protection against aerosolized LTD4 induced dyspnea in guinea pig at 30 umol/kg po (60 minutes post oral dosing); 48/12. Format: functional.
Assay [13] is filed under the species Cavia porcellus. Kind of assay: In vitro antagonism of 8 nM of peptidoleukotriene (LTE4) induced contraction of guinea pig tracheal spirals at 0.33 X E-7M concentration. Format: functional, Trachea. In a few lines:
as §1

The species named for assay [14] is Cavia porcellus. Kind of assay: In vitro antagonism of 8 nM of peptidoleukotriene (LTE4) induced contraction of guinea pig tracheal spirals at 33 X E-7M concentration. Format: functional, Trachea. A digest of the protocol: as §1
Assay [15] concerns Cavia porcellus. Description: In vivo percent protection against aerosolized LTD4 induced dyspnea in guinea pig at 100 umol/kg po (60 minutes post oral dosing); 23/6. Format: functional.
The species entered for assay [16] is Cavia porcellus. Description: In vitro antagonism of 8 nM of peptidoleukotriene (LTE4) induced contraction of guinea pig tracheal spirals at 1 X E-7M concentration. Format: functional, Trachea. In a few lines: as §1
The species entered for assay [17] is Cavia porcellus. Kind of assay: In vitro antagonism of 8 nM of peptidoleukotriene (LTE4) induced contraction of guinea pig tracheal spirals at 100 X E-7M concentration; Not significant. Format: functional, Trachea. A digest of the protocol: as §1
Assay [18] concerns Cavia porcellus. Description: In vivo percent protection against aerosolized LTD4 induced dyspnea in guinea pig at 30 umol/kg po (180 minutes post oral dosing); 89/8. Format: functional.
The subject of assay [19] is Cavia porcellus. Kind of assay: In vivo percent protection against aerosolized LTD4 induced dyspnea in guinea pig at 10 umol/kg po (180 minutes post oral dosing); 37/8. Format: functional.
Assay [20] relates to Cavia porcellus. Kind of assay: In vivo percent protection against aerosolized LTD4 induced dyspnea in guinea pig at 30 umol/kg po (180 minutes post oral dosing); 43/7. Format: functional.
Assay [21] is filed under the species Cavia porcellus. Description: In vitro antagonism of 8 nM of peptidoleukotriene (LTE4) induced contraction of guinea pig tracheal spirals at 3 X E-7M concentration. Format: functional, Trachea. A digest of the protocol:
as §1

Assay [22] is filed under the species Cavia porcellus. Description: In vitro antagonism of 8 nM of peptidoleukotriene (LTE4) induced contraction of guinea pig tracheal spirals at 10 X E-7M concentration. Format: functional, Trachea. A digest of the protocol:
as §1

The subject of assay [23] is Cavia porcellus. Kind of assay: In vivo percent protection against aerosolized LTD4 induced dyspnea in guinea pig at 113 umol/kg po (60 minutes post oral dosing); 14/4. Format: functional.

The molecule `CCC(C(=O)Nc1ccc2ccn(Cc3ccc(C(=O)NS(=O)(=O)c4ccccc4)cc3OC)c2c1)c1ccccc1` (centres undefined) registered an Antagonism in the assay filed under Cavia porcellus [1] of 33%.
Regarding `CCCCOC(=O)Nc1ccc2cnn(Cc3ccc(C(=O)NS(=O)(=O)c4ccccc4)cc3OC)c2c1`, the negative-log KB (pKB) in the assay listed under Cavia porcellus [2] is 9.2. Moreover, the Antagonism worked out at 77% in the assay listed under Cavia porcellus [3] and 100% in the assay listed under Cavia porcellus [1].
Take `COc1cc(C(=O)NS(=O)(=O)c2ccccc2)ccc1Cn1ncc2ccc(NC(=O)CC3CCCC3)cc21`: the Antagonism in the assay filed under Cavia porcellus [4] turned out to be 23%; in the assay listed under Cavia porcellus [5] it was 100%. Also, the pKB in the assay filed under Cavia porcellus [2] amounted to 10.5.
In the assay on Cavia porcellus [6], `COc1cc(C(=O)NS(=O)(=O)c2ccccc2C)ccc1Cn1ccc2ccc(NC(=O)CC3CCCC3)cc21` registered a Protection of 40%. The negative-log KB (pKB) in the assay listed under Cavia porcellus [2] is given as 9.9.
Consider `COC(=O)C(C(=O)c1ccc(Cn2ncc3ccc(NC(=O)OC4CCCC4)cc32)c(OC)c1)S(=O)(=O)c1ccccc1` (centres undefined), for which the values for the Antagonism in the assay filed under Cavia porcellus [5] and in the assay listed under Cavia porcellus [3] were 53% and 78%, respectively. Moreover, the negative-log KB (pKB) in the assay listed under Cavia porcellus [2] is 9.9.
Turning to `COc1cc(CNS(=O)(=O)c2ccccc2)ccc1Cn1ccc2ccc(NC(=O)OC3CCCC3)cc21`, in the assay listed under Cavia porcellus [7], the Antagonism result is “inactive”.
Turning to `COC(=O)C(C(=O)c1ccc(Cn2ccc3ccc(NC(=O)CC4CCCC4)cc32)c(OC)c1)S(=O)(=O)c1ccccc1` (centres undefined), the values for the Antagonism in the assay filed under Cavia porcellus [5] and in the assay filed under Cavia porcellus [3] were 63% and 94%, respectively. For the same molecule, the pKB in the assay filed under Cavia porcellus [2] is on record as 10.1.
`CCCCOC(=O)Nc1ccc2cnn(Cc3ccc(C(=O)O)cc3OC)c2c1`: in [8], the pKB turned out to be 6.7. This molecule also registered an Antagonism in the assay listed under Cavia porcellus [9] of 56%. The Protection in the assay with Cavia porcellus [10] is recorded as 33%.
As for `COc1cc(C(=O)NS(=O)(=O)c2ccccc2)ccc1Cn1ccc2ccc(NC(=O)OC3CCCC3)cc21`, the Protection came to 67% with Cavia porcellus [11] and 48% in the assay on Cavia porcellus [12]. In addition, the pKB in assay [8] was found to be 9.5. Moreover, the Antagonism stood at 61% in the assay filed under Cavia porcellus [3] and 100% in the assay filed under Cavia porcellus [13].
`COc1cc(C(=O)O)ccc1Cn1ccc2ccc(NC(=O)OC3CCCC3)cc21`: the negative-log KB (pKB) in [8] turned out to be 7.8. For the same molecule, the Antagonism is listed as 100% in the assay listed under Cavia porcellus [14] and 61% in the assay filed under Cavia porcellus [16]. The Protection in the assay with Cavia porcellus [15] is reported as 23%.
The molecule `CCCCC(CC)C(=O)Nc1ccc2ccn(Cc3ccc(C(=O)O)cc3OCCCc3ccccc3)c2c1` (centres undefined) registered an Antagonism in the assay listed under Cavia porcellus [17] of 18%.
`COc1cc(C(=O)NS(=O)(=O)c2ccccc2)ccc1Cn1ncc2ccc(NC(=O)OC3CCCC3)cc21` [ICI-198615]: in assay [8], the negative-log KB (pKB) amounted to 10.3. The values for the Antagonism in the assay listed under Cavia porcellus [5] and in the assay listed under Cavia porcellus [3] were 69% and 100%, respectively. Moreover, the Protection stood at 89% in the assay with Cavia porcellus [18] and 37% with Cavia porcellus [19].
As for `COc1cc(C(=O)NS(=O)(=O)c2ccccc2)ccc1Cn1ccc2ccc(NC(=O)CC3CCCC3)cc21`, in assay [8], the pKB turned out to be 9.6. In addition, the values for the Antagonism in the assay filed under Cavia porcellus [5] and in the assay listed under Cavia porcellus [3] were 50% and 92%, respectively. This molecule yielded a Protection with Cavia porcellus [20] of 43%.
Consider `CCCCC(CC)C(=O)Nc1ccc2ccn(Cc3ccc(C(=O)C(C(=O)OC)S(=O)(=O)c4ccccc4)cc3OC)c2c1` (centres undefined), for which the pKB in the assay filed under Cavia porcellus [2] worked out at 8.5. The Antagonism in the assay filed under Cavia porcellus [16] was determined as 100%; in the assay listed under Cavia porcellus [1], 65%.
Take `CCCCC(CC)C(=O)Nc1ccc2ccn(Cc3ccc(C(=O)NS(=O)(=O)CCCC)cc3OC)c2c1` (centres undefined): the figures for the Antagonism in the assay filed under Cavia porcellus [21] and in the assay filed under Cavia porcellus [22] were 63% and 100%, respectively.
Take `CCC(C(=O)Nc1ccc2cnn(Cc3ccc(C(=O)O)cc3OC)c2c1)c1ccccc1` (centres undefined): the pKB in assay [8] is 7.1. In addition, the Protection in the assay on Cavia porcellus [23] turned out to be 14%. The same molecule displayed an Antagonism in the assay filed under Cavia porcellus [9] of 30%.
On to `CCCCC(CC)C(=O)Nc1ccc2ccn(Cc3ccc(C(=O)NS(=O)(=O)c4ccccc4)cc3OC)c2c1` (centres undefined), for which the pKB in the assay listed under Cavia porcellus [2] is 8.6. In addition, the Antagonism amounted to 100% in the assay listed under Cavia porcellus [16] and 27% in the assay filed under Cavia porcellus [1].
